# Hits are enriched below; roughly 4.1% of the tested compounds scored in any of these assays.
# KCNQ1 pot – human KCNQ1 channel potentiation or activation | P51787 | CHO-K1 KCNQ1, thallium flux FluxOR fluorescence; hits give high values | B-score at 10 µM | actives 0.35% (n = 310,000) | AID 2648;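 active means fluorescence ratio B-score, a plate-corrected score, at least three library SD, with initial intensity B-score within 5 SD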
#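 Medium – assay buffer, equal DMSO in all wells · Material – CHO-K1 cell line with stable KCNQ1 potassium channel expression · Signal – kinetic FluxOR thallium fluorescence, 10-s 1-Hz baseline, 110-s post-stimulus read · Compound – single concentration per compound, DMSO matched to controls · Schedule – 37 °C overnight plating, 90-min dark dye load, 20-min compound pretreatment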
# KCNQ1 block – human KCNQ1 channel inhibition | CHO-K1 KCNQ1, FluxOR thallium flux fluorescence; hits give high values | actives 1.3% (n = 310,000) | P51787 | B-score at 10 µM;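 active means compounds whose thallium flux B-score, printed positive for inhibition, exceeds three library SD while starting fluorescence stays within three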;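 further: channel opened by potassium depolarization with thallium stimulus after 20 min compound exposure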
# Cl transport mod – modulates chloride dependent transport by human KCC2; KCC2 cells, thallium flux FluoZin-2 fluorescence; AID 1456; actives 2.2% (n = 190,000); Q9H2X9; B-score of Tl+ flux slope (higher = more flux/activation; lower = inhibition) at 10 µM;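 active means thallium flux slope and its plate-corrected score both differing from the plate sample mean at a set confidence after two filtering rounds, in either direction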;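 further: slope of fluorescence scaled to starting intensity during 10 to 20 s after thallium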
# KCNK9 inh – human KCNK9 channel inhibition; B-score at 10 µM; actives 1.2% (n = 310,000); HEK293 KCNK9, FluxOR thallium flux fluorescence; hits give low values; Q9NPC2;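 active means ratio B-score over 3 SD below the library mean, with starting fluorescence within 5 SD of its mean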;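 further: negative B-score means less thallium flux so channel inhibition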
# KCNK3 inh – human KCNK3 channel inhibition, primary screen | O14649 | CHO-KCNK3 thallium flux, FluxOR fluorescence; hits give low values | B-score at 10 µM | actives 0.84% (n = 340,000) | AID 602410;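 active means B-score under library mean minus 4 SD, starting fluorescence ratio at most library mean plus 5 SD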;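 further: more negative B-score means stronger inhibition of thallium flux through KCNK3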
# hERG protect – shields human hERG channel from block by proarrhythmic agents. Q12809. CHO-hERG, FluxOR thallium flux, dofetilide IC70 present. activation (rescue from dofetilide block), less the hit threshold, % at 10 µM. actives 0.51% (n = 310,000). AID 1511;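 active means activation above the mean of controls blocked by dofetilide plus 5 SD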;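 further: thallium influx through hERG after potassium depolarization seen as dye fluorescence rise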
# KCNK9 block conf – human KCNK9 inhibitor confirmation. HEK293 KCNK9 cells, FluxOR thallium flux fluorescence. AID 492992. actives 43% (n = 4,900). inhibition, % at 10 µM. shares compounds with KCNK9 inh;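 active means thallium signal inhibited by more than 5 SD of the compound-free buffer control wells, on both duplicate plates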;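 further: 0% = assay buffer control wells without compound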
# Kir21 sel – selectivity of KCNK9 modulators against mouse Kir2.1; shares compounds with KCNK9 inh; Kir2.1 cells, FluxOR thallium flux fluorescence; inhibition, % at 10 µM; actives 4% (n = 4,900); AID 492993;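 active means thallium signal drop more than 5 SD beyond the mean of the no-compound control wells, seen in both duplicate plates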;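 further: signal is fluorescence rise after thallium addition divided by baseline fluorescence; plate controls were assay buffer only for no effect and full block by chlorpromazine control for full effect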
# HEK293 Tl ctr – second counter-screen for KCNK9 modulators: effect in non-induced cells. shares compounds with KCNK9 inh. non-induced KCNK9-HEK293, FluxOR thallium flux. inhibition, % at 10 µM. actives 40% (n = 4,900). AID 492997;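 active means thallium signal drop beyond 5 SD of the untreated control mean, on both duplicate plates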;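 further: plate controls were buffer only IC0 wells for no effect and SID17386958 at its maximal inhibitory level for full effect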
# * marks the source's active call; other numbers are inactive results; i = inactive; . = no result given.
SMILES,KCNQ1 pot,KCNQ1 block,Cl transport mod,KCNK9 inh,KCNK3 inh,hERG protect,KCNK9 block conf,Kir21 sel,HEK293 Tl ctr
COc1ccccc1NS(=O)(=O)c1cccc(C(=O)NNC(=O)c2ccc(O)c(Cl)c2)c1,i,i,.,i,i,-24,.,.,.
O=C(O)c1ccc(NC(=S)Nc2ccc(S(=O)(=O)Nc3ccccn3)cc2)cc1,.,.,.,.,i,.,.,.,.
COn1c(SCc2cccnc2)nc2ccccc2c1=O,i,i,.,i,i,-7,.,.,.
CCN(C[C@H]1N[C@@](CC)(C(=O)OC)[C@H]2C(=O)N(C)C(=O)[C@@H]12)S(=O)(=O)c1ccccc1,.,.,.,.,i,.,.,.,.
O=C(c1ccccc1)N1N=C(c2cccs2)CC1c1ccccc1O (centres undefined),i,i,.,i,i,-14,.,.,.
O=C(NC1CCSc2ccccc21)c1ccc(C(F)(F)F)cc1 (centres undefined),i,i,.,i,i,-8,.,.,.
CC(C)(C)c1ccc(Cn2cnc(-c3ccc([N+](=O)[O-])cc3)c2)cc1,i,i,0.33,i,i,-8,i,i,i
COc1ccc(CC2(C)OC(c3ccncc3)=NN2C(C)=O)cc1 (centres undefined),i,i,-0.034,i,i,-17,.,.,.
COc1ccc(CCN=Cc2c(C)[nH]n(-c3ccc([N+](=O)[O-])cc3)c2=O)cc1OC,i,i,-0.5,i,i,1,.,.,.
O=C1[C@@H]2Cc3c([nH]c4ccccc34)CN2C(=O)CN1CCCCCO,i,i,.,i,i,-8,.,.,.
Oc1ccc(/C=N/Nc2cc(N3CCCC3)nc(N3CCCC3)n2)cc1,i,i,0.85,i,i,-6,.,.,.
CCN1CCN(c2c(Cl)cccc2NC(=O)c2ccc([N+](=O)[O-])o2)CC1,i,i,.,i,i,-6,.,.,.
CC(C)(C)NC(=O)c1cccc2c1OC(C)(C)C2,i,i,-0.37,i,i,-9,.,.,.
CC(C)[C@H](NC(=O)c1ccccc1Cl)C(=O)Nc1nc(-c2ccccn2)cs1,i,i,-3.1,-9.3*,i,-8,42%*,i,34%*
CN(C)CCN1CC(O)=C(c2nc3ccccc3s2)C1=N,i,i,-1.2,i,i,-2,.,.,.
CCCCc1c(O)nc(SCC(=O)c2ccccc2)n(-c2ccccc2OC)c1=O,i,i,-3.3,-13*,i,-19,51%*,i,25%*
CN(C(=O)c1cccc(NC(=O)Cc2ccc([N+](=O)[O-])cc2)c1)C1CC1,.,.,.,.,i,.,.,.,.
Cc1ccc(Cn2c(SCC(=O)N3CC(=O)Nc4ccccc43)nc3ccccc3c2=O)cc1,i,i,3.4,i,i,-2,i,i,i
O=C(O)CN1C(=O)/C(=C\c2cccc(OCc3ccc(Cl)cc3)c2)SC1=S,i,i,.,i,i,-11,i,i,i
COc1cc(CCC(=O)OCC(=O)NCCc2ccc(S(N)(=O)=O)cc2)cc(OC)c1OC,.,.,.,.,i,.,.,.,.
CCc1ccc(NC(=O)NCc2cccnc2)cc1,i,i,.,i,i,-4,.,.,.
Cc1cccc(/C(N)=N/OC(=O)COc2ccc(Cl)cc2)c1,i,i,0.18,i,i,-11,.,.,.
CCOC(=O)C1=C(C)N(C[C@@H]2CC[C@@H](Cc3ccc(-c4ccccc4)cc3)O2)C(=O)NC1c1cccc([N+](=O)[O-])c1 (some centres undefined),.,.,.,.,i,.,.,.,.

# Screens deposited in PubChem BioAssay by several laboratories.
